Only some compounds are listed: those with a hit (about 3.5% of all), similar ones and a draw of the others.
RGS4 block: inhibitors of human RGS4 | HEK293 M3R/RGS4 inducible, Fluo-4 calcium flux; stronger effect = higher value; triggered by carbachol at its EC20 | 310,000 compounds, 0.45% hits | B-score at 10 µM | P49798;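 active = B-score, a plate-corrected calcium signal, over three deviations above library mean, with baseline fluorescence within five deviations of library mean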;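 also: RGS4 expression induced by doxycycline in cells with stable M3 receptor; B-score is computed from the integrated fluorescence ratio over baseline after carbachol; higher B-score means a larger calcium signal and so more RGS4 inhibition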
Target sequence (P49798 whole entry, looked up): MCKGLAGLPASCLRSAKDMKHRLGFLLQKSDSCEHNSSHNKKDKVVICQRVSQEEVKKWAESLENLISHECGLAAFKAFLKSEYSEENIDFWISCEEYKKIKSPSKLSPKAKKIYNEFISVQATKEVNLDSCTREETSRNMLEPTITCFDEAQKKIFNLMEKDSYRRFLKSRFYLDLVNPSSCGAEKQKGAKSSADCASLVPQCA
RGS4 act: RGS4 potentiation or activation; B-score at 10 µM; HEK293 M3R/inducible RGS4, carbachol calcium flux Fluo4; stronger effect = lower value; 310,000 compounds, 0.92% hits; AID 463111;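 active = B-score of the integrated calcium signal more than 4 SD below the library mean, with starting fluorescence not abnormally high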;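 also: negative B-score means reduced calcium response which marks RGS4 activation or potentiation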
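Material: M3R-expressing HEK293 line, RGS4 induced by doxycycline | Schedule: Overnight RGS4 induction, 30 min dye load 37 °C, 20 min compound RT | Measured by: Fluo4 fluorescence kinetic imaging of calcium | Read-out: Integrated calcium ratio converted to B score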
MrgX1 ag: activates human MrgX1 receptor signaling; MrgX1-HEK293 cells, Fluo-4 calcium fluorescence, agonist mode; stronger effect = higher value; B-score at 10 µM; 310,000 compounds, 0.44% hits;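 active = calcium response B-score plate-corrected fluorescence ratio at least 3 library SD, with starting fluorescence B-score inside 5 SD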
Target sequence (Q96LB2 whole entry, looked up): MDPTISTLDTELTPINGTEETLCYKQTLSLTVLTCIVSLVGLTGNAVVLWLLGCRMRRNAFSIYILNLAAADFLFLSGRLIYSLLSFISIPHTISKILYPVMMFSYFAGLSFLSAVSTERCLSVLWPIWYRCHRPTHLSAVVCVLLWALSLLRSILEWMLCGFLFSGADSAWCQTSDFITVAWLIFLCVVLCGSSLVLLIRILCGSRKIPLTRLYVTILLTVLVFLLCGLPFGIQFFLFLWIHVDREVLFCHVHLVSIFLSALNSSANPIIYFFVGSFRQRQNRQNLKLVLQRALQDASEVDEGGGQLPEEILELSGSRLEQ
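Test system: HEK293 cells stably expressing human MrgX1 receptor; Input: fifteen thousand cells per well; Dosing: compound delivered in addition one of three; Schedule: overnight seeding, then 1 h dark dye loading; Technique: Fluo-4 NW calcium fluorescence; Measure: B-scored fluorescence response ratio; Controls: positive and negative controls per plate.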
MrgX1 antagonist: antagonists of human MrgX1 receptor. AID 588676. MRGX1-HEK293 calcium flux, Fluo-4, BAM8-22 antagonism; stronger effect = lower value. Q96LB2. B-score at 10 µM. 310,000 compounds, 1.3% hits;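 active = calcium-response B-score plate-corrected more than 3 library SD below zero, starting fluorescence within 5 deviations, no agonist response on first addition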;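 also: peak minus trough fluorescence over baseline after final BAM8-22 challenge near maximal dose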
MrgX1 allo act: human MrgX1 positive allosteric modulation, primary screen | Q96LB2 | MrgX1-HEK293, Fluo-4 calcium flux, FDSS; stronger effect = higher value | 310,000 compounds, 0.63% hits | B-score at 10 µM | AID 588675;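 active = plate-corrected calcium response at least 3 library SD above typical, normal starting fluorescence, not activating the receptor alone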;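 also: compound read alongside a low EC10 to EC30 dose of BAM8-22 agonist; peak minus trough fluorescence over baseline measured at the second addition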
RGS4 inh valid: RGS4 inhibitor validation. 1,700 compounds, 65% hits. shares compounds with RGS4 block. calcium response, % at 10 µM. HEK293 M3R/RGS4, carbachol calcium Fluo-4 fluorescence; carbachol added at its EC20; 0 = buffer wells, 100 = carbachol control;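 active = duplicate-averaged calcium response above the buffer-only control mean plus 5 SD of those controls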;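 also: integrated fluorescence ratio F max minus min over baseline F0; higher response in RGS4-induced cells means RGS4 inhibition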
M3R Ca ctr: non-induced cell nonspecific activity of RGS4 inhibitors; HEK293 M3R non-induced, carbachol calcium Fluo-4; submaximal (EC20) carbachol stimulus; buffer wells 0%, carbachol control wells 100%; AID 493000; activity (percent), % at 10 µM; 1,900 compounds, 20% hits; shares compounds with RGS4 block; call rule not given here;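 also: RGS4 induction absent so cells express M3R without RGS4; higher means more calcium signal and flags a non-specific hit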
M3R basal Ca ctr: second RGS4 inhibitor counter-screen in uninduced cells lacking carbachol. shares compounds with RGS4 block. HEK293 M3R/RGS4 non-induced, Fluo-4 calcium, no carbachol; normalised: buffer wells 0%, carbachol wells 100%. calcium response (agonist-mode artifact), % at 10 µM. 1,900 compounds, 22% hits. AID 493001;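 active = duplicate-averaged calcium rise in uninduced cells above buffer wells' mean plus 5 SD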
Starred values were filed as active, the others as inactive; i = inactive; . = no result given.

SMILES	RGS4 block	RGS4 act	MrgX1 ag	MrgX1 antagonist	MrgX1 allo act	RGS4 inh valid	M3R Ca ctr	M3R basal Ca ctr
O=c1[nH]c(-c2ccc(F)cc2)nc2c1sc(=S)n2-c1ccccc1	i	i	i	i	i	.	.	.
O=C(N/N=C/c1ccc(O)cc1)NC12CC3CC(CC(C3)C1)C2	5.22*	i	i	i	i	20.5%*	58.0%*	11.0%*
CCCCN(c1ccccc1)S(=O)(=O)c1cccc2cccnc12	i	i	i	i	i	.	.	.
CCC(=O)c1ccc(OCC(=O)N2CCN(c3ncccn3)CC2)cc1	i	i	i	i	i	.	.	.
CCOC(=O)CSc1nnc(CNc2ccc(Cl)cc2)n1-c1ccccc1	i	i	i	i	i	.	.	.
CCCCn1c(SCC(=O)NCc2ccccc2)nc2ccc(N3CCOCC3)cc2c1=O	i	i	i	i	i	i	i	i
O=Nc1c(O)n(Cc2ccc(Cl)c(Cl)c2)c2ccccc12	14.7*	i	i	i	i	15.5%*	39.0%*	i
COc1cccc(C2c3c(-c4ccccc4O)n[nH]c3C(=O)N2Cc2ccco2)c1 (configuration not stated)	i	i	i	i	i	.	.	.
Cc1c(NC(=O)C(C)OC(=O)CCOc2ccccc2)c(=O)n(-c2ccccc2)n1C (configuration not stated)	i	i	i	i	i	.	.	.
Cc1ccc(C(=O)N/C(=C/c2cccnc2)C(=O)NCc2ccco2)cc1	i	i	i	i	i	.	.	.
CCCn1c(/N=C/c2c[nH]c3ccccc23)nc2ccccc21	5.07*	i	i	i	i	8.0%*	i	i
Cc1ccc(C)c(N2CCN(C(=O)Cn3c(=O)[nH]c4ccsc4c3=O)CC2)c1	i	i	i	i	i	.	.	.
Cc1cc(N)ccc1NC(=O)CN1CCCC1	i	i	i	i	i	.	.	.
COc1cccc(NC(=O)c2nc(SC)ncc2Cl)c1	i	i	i	i	i	.	.	.
NC(=O)CC(NC(=O)Cc1ccc(Cl)cc1)c1ccc(NC2CCCC2)c([N+](=O)[O-])c1 (configuration not stated)	i	i	i	i	i	i	i	i
COc1ccc(CN2CCC(Oc3ccc(C(=O)N4CCCC4)cc3)CC2)c(F)c1	i	i	i	i	i	.	.	.
CCc1ccc(NC(=O)CS(=O)CC(=O)NCC2OCCc3ccccc32)cc1 (configuration not stated)	i	i	i	i	i	.	.	.
CN(CC(=O)Nc1cccc(F)c1)C(=O)c1ccc(N2CCOCC2)c([N+](=O)[O-])c1	i	i	i	i	i	.	.	.
Cc1cccc(NS(=O)(=O)c2ccc(C)c(C(=O)OCC(=O)Nc3cc(C)on3)c2)c1	i	i	i	i	i	.	.	.
CC1CCN(c2nc(N3CCCCC3)nc(N3CCCCC3)n2)CC1	8.69*	i	i	i	i	43.5%*	55.0%*	i
CC1(C)CC(=O)c2sc(NS(=O)(=O)c3ccc(Cl)cc3)nc2C1	i	i	i	i	i	.	.	.
O=c1cc(-c2ccccc2Cl)oc2c([N+](=O)[O-])c(O)cc(O)c12	10.2*	i	i	i	i	32.5%*	52.0%*	i
CCN(CC)c1ccc(NC(=O)CC2Oc3ccccc3NC2=O)c(C)c1 (configuration not stated)	i	i	i	i	i	.	.	.
CCOc1c(Br)cc(/C=C2\N=C(C)OC2=O)cc1Br	4.74*	i	i	i	i	66.0%*	37.0%*	i
Cc1ccc2nc(NC(=O)c3cccs3)sc2c1	.	.	i	i	i	.	.	.
SMILES	RGS4 block	RGS4 act	MrgX1 ag	MrgX1 antagonist	MrgX1 allo act	RGS4 inh valid	M3R Ca ctr	M3R basal Ca ctr
CCOC(=O)N1CCc2c(sc3c2c(=O)n(Cc2ccccc2)c(=O)n3Cc2cccc(C)c2)C1	6.84*	i	i	i	i	31.5%*	38.5%*	i
CCn1c2ccccc2c2cc(C3C(C#N)=C(N)Oc4n[nH]c(COC)c43)ccc21 (configuration not stated)	25.2*	i	i	i	i	39.0%*	33.5%*	i
COc1ccc(-c2cc(C3CC3)nc(SCC(=O)c3cccs3)c2C#N)cc1	i	i	i	i	i	.	.	.
C=C1CCC[C@]2(C)C[C@H]3OC(=O)C(CNC(C)(CO)CO)[C@H]3CC12 (some centres not stated)	i	i	i	i	i	.	.	.
O=C(OCC(=O)N1CCCc2ccccc21)c1c(F)cccc1F	i	i	i	i	i	.	.	.
COc1cc(CN2CCCC(C(=O)c3ccc4c5c(cccc35)CC4)C2)cc(OC)c1O (configuration not stated)	i	i	i	i	i	.	.	.
CC(C)Sc1cc(N2CCCC2)nc(-c2ccccc2)n1	6.21*	i	i	i	i	23.0%*	51.0%*	i
COc1cccc(/C=C/C(=O)c2c(O)cc(C)oc2=O)c1O	7.33*	i	i	i	i	37.0%*	i	i
CCOc1ccc(N=c2scc(-c3ccc(OC)cc3)n2CCO)cc1	i	i	i	i	i	.	.	.
CC(=O)N(C1CC(C)C(C#N)(C#N)C1(C#N)C#N)N(C)C (configuration not stated)	28.4*	i	i	i	i	61.5%*	i	9.0%*
CN(Cc1cnccn1)C(=O)CC1C(=O)NCCN1Cc1ccc(F)cc1Cl (configuration not stated)	4.81*	i	i	i	i	i	i	82.5%*
O=C(Cc1cccc2ccccc12)N/N=C/c1ccc(Sc2nc3ccccc3s2)o1	i	i	i	i	i	.	.	.
O=[N+]([O-])c1cc(C(F)(F)F)ccc1NCCc1c[nH]c2ccc(O)cc12	12.6*	i	i	i	i	20.0%*	i	i
COCCn1c(C)cc(C(=O)COC(=O)c2ccc(Br)o2)c1C	i	i	i	i	i	.	.	.
Cc1ccc(N2NC(=O)/C(=C\c3cc4c(cc3[N+](=O)[O-])OCO4)C2=O)cc1C	25.6*	i	i	i	i	69.0%*	i	33.5%*

Screening results as filed in PubChem.
